A1 inh: caspase 3/7 activation in MEF A1-2A-BIM cells, primary screen, A1 inhibitor project, cell-based, luminescence, HTS. AID 2462, 2010. caspase activation, % (concentration not given with the values). 0.066% of 330,000 active. Caspase-Glo 3/7 luminescence, 3 h; percent of clofoctol response, vehicle zero;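 active = over half of replicate activation scores above 10%, or exactly half above 10 with the replicate mean above 10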
UPR XBP1 act: activators of adaptive XBP1 UPR arm, primary screen, cell-based, CHO-XBP1 luciferase reporter, luminescence, uHTS; IRE1-XBP1 UPR activation; percent of tunicamycin response, DMSO as zero; activation, % at 20 µM; 0.33% of 330,000 active; AID 463104, 2010;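 active = versus positive control, 20 µM dose yields 30% or more activation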
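Material: CHO cell line with stable XBP1 luciferase reporter; buffer or medium: F12 medium containing 10% fetal bovine serum; compound: single point, 20 µM final compound, 1% DMSO; incubation: 6 h treatment, 37 °C; measured by: glow luminescence from Steady-Glo reagent; evaluation: activation, % of tunicamycin; control set: tunicamycin high, DMSO low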
CHOP UPR activ: activators of apoptotic CHOP UPR arm, primary screen, cell-based, CHO-CHOP luciferase reporter, luminescence, uHTS; 0.34% of 330,000 active; UPR activation; percent of tunicamycin response over DMSO baseline; AID 449763, 2010; activation, % at 10 µM;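 active = at 10 µM dose, activation of 40% or more, normalized to positive control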
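System: CHO CHOP reporter cells. Amount: 500 cells per well. Buffer or medium: F12 medium, 10% FBS. Compound dosing: one dose, 10 µM in 0.5% DMSO. Incubation: 6 h compound exposure at 37 °C after overnight seeding. Technique: Steady-Glo luciferase luminescence. Benchmarks: tunicamycin and DMSO controls.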
CHOP inh: inhibitors of CHOP promoter induction, primary screen, cell-based, unfolded protein response, luciferase reporter | CHO-K1 CHOP-promoter luciferase, tunicamycin-induced, 15-18 h | inhibition, % at 10 µM | 3.8% of 220,000 active | AID 2732, 2010;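 active = compounds that reduced the stress-induced luciferase reporter signal by more than about 70% of percent inhibition, limit read from the data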
CHOP inh conf: retest of CHOP induction inhibitors, confirmation, cell-based | shares compounds with CHOP inh | CHO-CHOP promoter luciferase reporter, tunicamycin-induced, luminescence | inhibition, % at 10 µM | 45% of 2,100 active | AID 504437, 2011;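 active = mean of three repeat readings of reporter signal inhibition above a set limit, cut at about 70% in these data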
Of the large screens only hits and unclear results are named; the others gave an inactive call (follow-up assays come after a bar, where shown). The sample as a whole holds a higher share of hits than the screen did.

Cc1cc(C)cc(N2C(=O)CC(n3ccnc3)C2=O)c1 (configuration not stated)	none
Cn1nnnc1SCC(=O)N1N=C(c2ccc(Cl)cc2)CC1c1ccco1 (configuration not stated)	none (no result: CHOP inh)
Cc1cccc(C)c1N1CCN(c2ccc3nnc(C(F)(F)F)n3n2)CC1	CHOP inh 106 | CHOP inh conf 102
O=C(OCn1ncc(Br)c(Br)c1=O)c1ccccc1Cl	CHOP inh 111 | CHOP inh conf 124
CCOc1ccc(Br)cc1C(=O)N/N=C/c1ccc([N+](=O)[O-])cc1	none
COc1ccc(-c2ccc(C#N)c(OC)n2)cc1	none
Cc1nn(Cc2ccc(Cl)cc2Cl)c(C)c1NC(=O)c1ccc(COc2cc(Cl)ccc2Cl)o1	none
NC(N)=N/N=C/c1ccccc1	none
O=C(NNc1ccccc1[N+](=O)[O-])Nc1ccc(Cl)c(Cl)c1	CHOP inh 101 | CHOP inh conf 71
N#Cc1nccnc1S(=O)(=O)c1cccs1	CHOP inh 107 | CHOP inh conf 105
COc1ccc(C(=O)NC(=O)COC(=O)C2COc3ccccc3O2)cc1 (configuration not stated)	none
O=S(=O)(NCc1cc(-c2ccc(Cl)cc2)no1)c1ccccc1	none
CCn1c(=O)c(C(=O)NNS(=O)(=O)c2ccc(Br)cc2)c(O)c2ccccc21	CHOP inh 105 | CHOP inh conf inactive
N/C(=N\O)c1ccc(NC(=O)c2ccc(Br)o2)cc1	none
CCCc1nc2oc(C(=O)c3ccccc3)c(N)c2c2c1COC(C)(C)C2	CHOP inh 110 | CHOP inh conf 97
CC1=CC(C)(C)N2C(=O)C3(SCC(=O)N3c3ccc(F)cc3)c3cc(C)cc1c32 (configuration not stated)	CHOP inh 108 | CHOP inh conf 112
O=c1c2cnn(-c3ccccc3)c2ncn1Cc1cccc(Cl)c1	none
Fc1cc(F)c2nc(Nc3nc4cc5c(cc4s3)OCO5)sc2c1	CHOP inh 109 (no result: UPR XBP1 act, CHOP UPR activ) | CHOP inh conf 84
CCCCn1c(NS(=O)(=O)c2ccc(C)cc2)c(S(=O)(=O)c2ccccc2)c2nc3ccccc3nc21	CHOP inh 104 (no result: UPR XBP1 act, CHOP UPR activ) | CHOP inh conf 89
CC(=O)/C=C/n1c(=S)oc2ccccc21	CHOP inh 106 (no result: UPR XBP1 act, CHOP UPR activ) | CHOP inh conf 116
O=C(COc1ccc(Cl)cc1Cl)Nc1ccccn1	CHOP inh 100 | CHOP inh conf 92
CCOc1ccc(-c2[nH]ncc2Oc2cccc(OC)c2)c(O)c1	CHOP inh 107 | CHOP inh conf inactive
Fc1ccccc1CNc1ncnc2sccc12	none (no result: CHOP inh)
Cn1c(CNC(=O)CNC(=O)Cc2ccc(Cl)cc2)cc(=O)n(C)c1=O	none (no result: CHOP inh)
COc1cc(C)c(C(C)C)cc1S(=O)(=O)NCCCn1ccnc1	none
Cc1cc(C(=O)N/N=C/c2ccc([N+](=O)[O-])o2)c(C)o1	none
CCCCNS(=O)(=O)c1ccc2nc(-c3cccnc3)cc(C(=O)NC3CCCC3)c2c1	CHOP inh 102 | CHOP inh conf 107
CCOc1ccccc1NC(=O)C(CC(C)C)NC(=O)C1CCC(C)CC1 (configuration not stated)	none
CCOC(=O)c1c(-c2ccc(C)cc2)csc1NC(=O)C1CC=CCC1C(=O)O (configuration not stated)	none
CCCCCCSc1nsc(NC(=O)CCC)n1	CHOP inh 106 | CHOP inh conf 103
CC(=O)Nc1ccc(NC2=Nc3ccccc3N3C2=Nc2c(c(C)nn2-c2ccccc2)C3c2ccccc2)cc1 (configuration not stated)	CHOP inh 106 | CHOP inh conf 119
Cc1ccc(N(c2ncnc(N)c2[N+](=O)[O-])C2CCCCC2)cc1	CHOP inh 105 | CHOP inh conf 100
CCOC(=O)Cc1csc(NC(=O)c2ccc3ccccc3n2)n1	none (no result: CHOP inh)
CCN(CC)C(=O)[C@H]1C[C@H](CC(=O)NCC23CC4CC(CC(C4)C2)C3)C(=O)N2CCc3c([nH]c4ccc(Cl)cc34)[C@]12C	none (no result: A1 inh, CHOP inh)
CC(=O)C(C(C)=O)c1c(Cl)c(O)c(O)c2c(C(=O)c3ccccc3)coc12	none (no result: CHOP inh) | CHOP inh conf 100
CCN(CCn1cccn1)Cc1cn[nH]c1-c1ccc(-c2ccccc2)cc1	none
Cc1cccc(NC(=O)c2ccccc2O)c1C	none
Cc1ccc(NC(=O)CCc2ccc(S(=O)(=O)N3CCOCC3)cc2)c(Cl)c1	none (no result: CHOP inh)
COc1cccc(NC(=O)c2ccccc2)c1	none (no result: CHOP inh)
Cc1cccc(CN2C(=O)N/C(=C/c3cc(C)n(-c4cc(C)ccn4)c3C)C2=O)c1	none
O=c1nc(SCc2c(F)cccc2Cl)nc(-c2ccc(Cl)cc2)[nH]1	CHOP inh 101 | CHOP inh conf inactive
CN1CCN(c2ccc(-c3ccc4ccccc4n3)cc2)CC1	CHOP inh 102 (no result: A1 inh, UPR XBP1 act, CHOP UPR activ) | CHOP inh conf 120
CCOC(=O)C(NCc1ccccn1)(NC(=O)c1cccnc1)C(F)(F)F (configuration not stated)	none
NC(N)=N/N=C/c1ccc(OCc2ccccc2Cl)cc1	CHOP inh 97 | CHOP inh conf inactive
COc1nc(-c2ccccc2)ncc1S(=O)(=O)c1ccccc1	none
O=S(=O)(NCC(Nc1ccc(Cl)cc1)c1ccccc1)c1ccc(Cl)cc1 (configuration not stated)	CHOP inh 108 | CHOP inh conf 112
COc1cc(/C=N/N=C(/N)c2nonc2N)cc(Br)c1OCc1ccccc1C	none
O=C1c2ccccc2-c2onc3ccc(Oc4ccccc4)c1c23	CHOP inh 106 | CHOP inh conf 84
CCCOC(=O)c1ccc(Oc2cn[nH]c2-c2ccc(OCC)cc2O)cc1	CHOP inh 107 | CHOP inh conf 124
O=S(=O)(c1ccccc1)N1CCCc2ccccc21	none (no result: CHOP inh)
CC(C)(C)C1=NN(C(=O)c2ccccc2)C(O)(C(C)(C)C)C1 (configuration not stated)	none
COC(=O)c1cn(Nc2ncc(C(F)(F)F)cc2Cl)c(=O)c2ccccc12	CHOP inh 99 | CHOP inh conf inactive
O=C(On1c(-c2ccccc2)nc2ccccc2c1=O)c1ccco1	CHOP inh 104 | CHOP inh conf 116
OCCNCc1cc(Br)ccc1OCc1ccc(Cl)cc1	none
O=C1c2ccccc2C(=O)c2c1oc(C(F)(F)F)c2C(=O)c1ccccc1	CHOP inh 107 | CHOP inh conf 121
O=c1[nH]c(NNC(=S)NC2CCCCC2)nc2c1C1(CCCC1)Cc1ccccc1-2	CHOP inh 103 | CHOP inh conf 110
CN(CC(=O)Nc1ccccc1Cl)C(=O)COC(=O)c1ccc(C(F)(F)F)cc1	none (no result: CHOP inh)
O=C(CCNC(=O)C1CCN(S(=O)(=O)c2ccc(F)cc2)CC1)NCc1cccnc1	none (no result: CHOP inh)
Cc1ccc(/C=N\NC(=O)Cn2nnc3ccccc32)o1	none
S=c1[nH]nc(COc2ccccc2)n1/N=C/C(Cl)=C/c1ccccc1	CHOP inh 103 | CHOP inh conf inactive
O=C(Cc1ccc(Cl)cc1)N/N=C1\CCCc2ccccc21	none
Cc1cc(C(=O)Nc2ccccn2)cs1	none
COc1ccc(/C=N\NC(=O)COc2ccc(C(C)(C)C)cc2)cc1Cn1nc(C)cc1C	CHOP inh 110 | CHOP inh conf 104
COc1ccc(OC)c(/C=N/NC(=O)CSc2cc(C)nc3c(OC)cccc23)c1	CHOP inh 105 | CHOP inh conf inactive
